Data on 13 molecules can be found in ChEMBL document CHEMBL1667733, “Cytotoxic amide alkaloids from Piper boehmeriaefolium” (J Nat Prod, 2011).

Converted amounts (≈) assume the structure as drawn. The source made the active and inactive calls. The rule behind the calls is not given here.

The subject of this test is HeLa. Description: Cytotoxicity against human HeLa cells after 72 hrs by MTT assay. The test is classed as functional, cell-based. The method in brief:
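HeLa cells in log-phase growth, harvested with 0.01% trypsin, seeded at 3.0 × 10^3 cells/well and grown overnight at 37 °C in humidified 5% CO2. Six concentrations (100.00, 33.33, 11.11, 3.70, 1.23, 0.41 µg/mL) added in triplicate. After 72 h at 37 °C, MTT added for 3 h more, supernatant removed, DMSO added. Absorbance read at 550 nm against 690 nm reference. Doxorubicin positive control.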
In general terms: Tetrazolium dyes change colour on reduction, which living cells bring about.
As to `CCCCC/C=C/C=C/C=C/C(=O)N1CCCC1`, the outcome was inactive. What is called IC50 is the concentration that inhibits the measured activity by half. Low values mean greater potency in that assay, high ones weaker potency in that assay. `O=C(/C=C/C=C/CC/C=C/c1ccc2c(c1)OCO2)N1CCCC1` returned a half-maximal inhibitory concentration (IC50) of 13.7 µg/mL (≈ 42.2 µM). Same read-out and setting: the figure for `O=C(CC/C=C/CCCC/C=C/c1ccc2c(c1)OCO2)N1CCCC1` is 12.2 µg/mL (≈ 34.3 µM). As to `COc1cc(CCC(=O)n2cccc2)cc(OC)c1OC`, the result was inactive.

Regarding `O=C(/C=C/C=C/CCCC/C=C/c1ccc2c(c1)OCO2)N1CCCC1`, the IC50 worked out at 11.6 µg/mL (≈ 32.8 µM). For `COc1cc(CCC(=O)n2cccc2)cc(OC)c1O`, the result was inactive.

`O=C(CCCCCCC/C=C/c1ccc2c(c1)OCO2)N1CCCC1` came in with an IC50 of 2.67 µg/mL (≈ 7.77 µM). Same read-out and setting: in the case of `O=C(CCCCCC/C=C/c1ccc2c(c1)OCO2)N1CCCC1` it was 17.9 µg/mL (≈ 54.5 µM). For the molecule `O=C(/C=C/C=C\CC/C=C/c1ccc2c(c1)OCO2)N1CCCC1`, the IC50 is 7.42 µg/mL (≈ 22.8 µM). In the case of `O=C(/C=C/CCCC/C=C/c1ccc2c(c1)OCO2)N1CCCC1` [BRACHYAMIDE B], the IC50 came out at 15 µg/mL (≈ 45.7 µM). Consider `CCCCC/C=C/C=C/C(=O)NCC[S+](C)[O-]` (stereo not drawn), for which the outcome was inactive. On the same count and under the same terms, the entry for `CCCCC/C=C/C=C/C(=O)NCCc1ccc(O)c(OC)c1` is “inactive”. `COc1cccc2c1C(=O)c1c(O)c3c(c(O)c1C2=O)C[C@@](O)(C(=O)CO)C[C@@H]3O[C@H]1C[C@H](N)[C@H](O)[C@H](C)O1` [DOXORUBICIN] gave a half-maximal inhibitory concentration (IC50) of 0.163 µg/mL (≈ 0.3 µM).
